Results as given in ChEMBL document CHEMBL1629488, “Synthesis and biological evaluation of 2-(3',4',5'-trimethoxybenzoyl)-3-aryl/arylaminobenzo[b]thiophene derivatives as a novel class of antiproliferative agents” (Eur J Med Chem, 2010).
pIC50: −log10 of the molar value. Calls of active or inactive are those of the source. The calls are words filed in the database; no cut-off is given here.

Legend:
HeLa [1] = assay: Antiproliferative activity against human HeLa cells assessed as cell viability after 72 hrs by MTT assay; assay type: functional, cell-based
In short: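 A549 and HeLa cells grown in DMEM with 10% FBS and penicillin/streptomycin. Plated at 8 × 10^3 cells/well and held 18 h at 37 °C in 5% CO2. Medium replaced with compound in complete medium at varied concentrations for 72 h at 37 °C, then MTT read.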

Jurkat [2] = assay: Antiproliferative activity against human Jurkat cells after 72 hrs by MTT assay; assay type: functional, cell-based
K562 = assay: Antiproliferative activity against human K562 cells after 72 hrs by MTT assay; assay type: functional, cell-based; conditions: K562, 72 h
Jurkat [3] = assay: Cell cycle arrest in human Jurkat cells assessed as accumulation at G2/M phase at 1.25 uM after 24 hrs using propidium iodide staining by flow cytometry relative to control; assay type: functional
In short: (§1)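 Exponentially growing cells (5 × 10^5) exposed to graded compound levels, 0.312 to 5 μM, for 24 or 48 h; collected, fixed in ice-cold 70% ethanol, treated with lysis buffer containing RNase A and 0.1% Triton X-100, stained with propidium iodide; DNA content read by flow cytometry. Mean ± SEM of two independent experiments.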

HeLa [4] = assay: Cell cycle arrest in human HeLa cells assessed as accumulation at G2/M phase at 0.625 uM after 24 hrs using propidium iodide staining by flow cytometry relative to control; assay type: functional; in short: as §1
HeLa [5] = assay: Upregulation of cyclin B1 protein expression in human HeLa cells after 24 to 48 hrs by Western blot analysis; assay type: functional, cell-based
In short: (§2)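 Treated cells washed twice in ice-cold PBS, lysed 30 min on ice, lysate cleared at 15000×g, 4 °C, 10 min; protein by BCA. 20 μg per lane on SDS-PAGE (7.5–15%), PVDF transfer, overnight block at 4 °C; primary antibodies 2 h at room temperature, peroxidase secondaries 60 min, ECL detection; β-actin loading control.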

HeLa [6] = assay: Induction of apoptosis in human HeLa cells assessed as viable cells at 5 uM after 24 hrs using FITC-conjugated annexin V and propidium iodide staining by flow cytometry assay (RVb = 94.7 %); assay type: functional; conditions: read-out: Activity
HeLa [7] = assay: Induction of apoptosis in human HeLa cells assessed as loss of mitochondrial membrane potential after 24 to 48 hrs using Rho123 staining by flow cytometry; assay type: functional, cell-based
In short: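 After 24 or 48 h exposure, HeLa cells were pelleted, resuspended in HBSS with 0.1 μM rhodamine 123, held 20 min at 37 °C, spun and resuspended in HBSS; fluorescence read by flow cytometry. Mean ± S.E.M. of 3 independent experiments.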

HeLa [8] = assay: Induction of apoptosis in human HeLa cells assessed as ROS production after 24 to 48 hrs using H2-DCFDA staining by flow cytometry; assay type: functional, cell-based
In short: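 ROS probe: after 24 or 48 h exposure, HeLa cells resuspended in HBSS with 0.1 μM H2DCFDA, incubated 30 min at 37 °C, spun and resuspended in HBSS; fluorescence recorded by flow cytometry, excitation 488 nm, emission 530 nm.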

HeLa [9] = assay: Induction of apoptosis in human HeLa cells assessed as caspase-3-mediated cleavage of PARP after 24 to 48 hrs; assay type: functional, cell-based; in short: as §2
HeLa [10] = assay: Induction of apoptosis in human HeLa cells assessed as viable cells at 2.5 uM after 24 hrs using FITC-conjugated annexin V and propidium iodide staining by flow cytometry assay (RVb = 94.7 %); assay type: functional; conditions: read-out: Activity
HeLa [11] = assay: Induction of apoptosis in human HeLa cells assessed as viable cells at 1.25 uM after 24 hrs using FITC-conjugated annexin V and propidium iodide staining by flow cytometry assay (RVb = 94.7 %); assay type: functional; conditions: read-out: Activity
HeLa [12] = assay: Induction of apoptosis in human HeLa cells assessed as early apoptotic cells at 5 uM after 24 hrs using FITC-conjugated annexin V and propidium iodide staining by flow cytometry assay (RVb = 1.5 %); assay type: functional
HeLa [13] = assay: Induction of apoptosis in human HeLa cells assessed as early apoptotic cells at 2.5 uM after 24 hrs using FITC-conjugated annexin V and propidium iodide staining by flow cytometry assay (RVb = 1.5 %); assay type: functional
HeLa [14] = assay: Induction of apoptosis in human HeLa cells assessed as late apoptotic cells at 2.5 uM after 24 hrs using FITC-conjugated annexin V and propidium iodide staining by flow cytometry assay (RVb = 1.9 %); assay type: functional
HeLa [15] = assay: Induction of apoptosis in human HeLa cells assessed as late apoptotic cells at 1.25 uM after 24 hrs using FITC-conjugated annexin V and propidium iodide staining by flow cytometry assay (RVb = 1.9 %); assay type: functional
HeLa [16] = assay: Induction of apoptosis in human HeLa cells assessed as late apoptotic cells at 0.62 uM after 24 hrs using FITC-conjugated annexin V and propidium iodide staining by flow cytometry assay (RVb = 1.9 %); assay type: functional
HeLa [17] = assay: Induction of apoptosis in human HeLa cells assessed as necrotic cells at 5 uM after 24 hrs using FITC-conjugated annexin V and propidium iodide staining by flow cytometry assay (RVb = 1.9 %); assay type: functional
HeLa [18] = assay: Induction of apoptosis in human HeLa cells assessed as necrotic cells at 2.5 uM after 24 hrs using FITC-conjugated annexin V and propidium iodide staining by flow cytometry assay (RVb = 1.9 %); assay type: functional
HeLa [19] = assay: Induction of apoptosis in human HeLa cells assessed as necrotic cells at 1.25 uM after 24 hrs using FITC-conjugated annexin V and propidium iodide staining by flow cytometry assay (RVb = 1.9 %); assay type: functional
Jurkat [20] = assay: Cell cycle arrest in human Jurkat cells assessed as accumulation at G2/M phase after 24 hrs using propidium iodide staining by flow cytometry; assay type: functional, cell-based; in short: as §1
Jurkat [21] = assay: Cell cycle arrest in human Jurkat cells assessed as accumulation at G1 phase at 1.25 uM after 24 hrs using propidium iodide staining by flow cytometry relative to control; assay type: functional; in short: as §1
HeLa [22] = assay: Cell cycle arrest in human HeLa cells assessed as reduction of cells at S phase at 1.25 uM after 24 hrs using propidium iodide staining by flow cytometry; assay type: functional, cell-based; in short: as §1
Jurkat [23] = assay: Cell cycle arrest in human Jurkat cells assessed as hypodiploid peak at sub-G1 phase at 0.312 to 5 uM uM after 48 hrs using propidium iodide staining by flow cytometry; assay type: functional, cell-based; in short: as §1
HeLa [24] = assay: Upregulation of cdc25c protein expression in human HeLa cells at 0.6 to 2.5 uM after 24 to 48 hrs by Western blot analysis; assay type: functional, cell-based; in short: as §2
HeLa [25] = assay: Upregulation of p53 protein expression in human HeLa cells at up to 2.5 uM after 24 to 48 hrs by Western blot analysis; assay type: functional, cell-based; in short: as §2
HeLa [26] = assay: Induction of apoptosis in human HeLa cells assessed as caspase-3-mediated cleavage of PARP after 24 hrs by Western blot analysis; assay type: functional, cell-based; in short: as §2
HeLa [27] = assay: Induction of apoptosis in human HeLa cells assessed as caspase-3-mediated cleavage of PARP after 48 hrs by Western blot analysis; assay type: functional, cell-based; in short: as §2
HeLa [28] = assay: Induction of apoptosis in human HeLa cells assessed as increase of Bcl-2 protein expression up to 2.5 uM after 24 to 48 hrs by Western blot analysis; assay type: functional, cell-based; in short: as §2
HeLa [29] = assay: Induction of apoptosis in human HeLa cells assessed as increase of Bax protein expression up to 2.5 uM after 24 to 48 hrs by Western blot analysis; assay type: functional, cell-based; in short: as §2
[30] = Inhibition of tubulin polymerization after 20 mins by turbidimetry

SMILES: CCOc1ccc(Nc2c(C(=O)c3cc(OC)c(OC)c(OC)c3)sc3ccccc23)cc1
- pIC50 (HeLa [1]): 6.15
- pIC50 (Jurkat [2]): 6.52
- pIC50 (K562): 6.70
- Activity (Jurkat [3]): 70%
- Activity (HeLa [4]): 52%
- Activity (HeLa [5]): Dose-dependent effect
- viability at 5 µM (HeLa [6]): 49.9%
- Activity (HeLa [7]): Dose-dependent effect
- Activity (HeLa [8]): Active
- Activity (HeLa [9]): Dose-dependent effect
- viability at 2.5 µM (HeLa [10]): 49.4%
- viability at 1.25 µM (HeLa [11]): 63.7%
- Activity (HeLa [12]): 7.2%
- Activity (HeLa [13]): 6.4%
- Activity (HeLa [14]): 24.9%
- Activity (HeLa [15]): 16%
- Activity (HeLa [16]): 14.4%
- Activity (HeLa [17]): 17.4%
- Activity (HeLa [18]): 19.3%
- Activity (HeLa [19]): 13.4%
- Activity (Jurkat [20]): Dose-dependent effect
- Activity (Jurkat [21]): 10%
- Activity (HeLa [22]): Active
- Activity (Jurkat [23]): Active
- Activity (HeLa [24]): Active
- Activity (HeLa [25]): inactive
- Activity (HeLa [26]): Active
- Activity (HeLa [27]): Active
- Activity (HeLa [28]): Active
- Activity (HeLa [29]): inactive
- pIC50 [30]: 5.14
